Measured values reported in ChEMBL document CHEMBL4477166, “18β-Glycyrrhetinic Acid Derivatives Possessing a Trihydroxylated A Ring Are Potent Gram-Positive Antibacterial Agents” (2016).
In brackets after ≈: the same amount, converted by molar mass. Activity calls are given as the source filed them. The rule behind the calls is not given here.

What was measured:
Escherichia coli [1] = assay: Antibacterial activity against Escherichia coli ATCC 25922 measured after overnight incubation by microplate dilution assay; format: functional
Escherichia coli [2] = assay: Antibacterial activity against Escherichia coli measured after 5 to 6 hrs by microdilution titre technique; format: functional
Bacillus thuringiensis = assay: Antibacterial activity against Bacillus thuringiensis measured after 5 to 6 hrs by microdilution titre technique; format: functional
Staphylococcus aureus [3] = assay: Reduction in narG expression in Staphylococcus aureus ATCC 25923 at 0.5 times MIC by qRT-PCR analysis relative to control; format: functional, organism-based
Method in brief: (§1)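 Bacteria were grown in broth with compound at 0.5 × MIC or vehicle to exponential phase (OD620 = 0.4) and then pelleted. Total RNA was reverse-transcribed, and SYBR-based real-time PCR was run against housekeeping genes. Relative expression versus control was calculated by 2^−ΔΔCT. Mean ± SEM, n = 3, significance at p < 0.05.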

Streptomyces scabiei [4] = assay: Reduction in p450 expression in Streptomyces scabiei CGMCC4.7610246 at 0.5 times MIC by qRT-PCR analysis relative to control; format: functional, organism-based; method in brief: as §1
Bacillus subtilis [5] = assay: Upregulation of yhdT expression in Bacillus subtilis ATCC 6051 at 0.5 times MIC by qRT-PCR analysis relative to control; format: functional, organism-based; method in brief: as §1
Staphylococcus aureus [6] = assay: Reduction in narG expression in methicillin-resistant Staphylococcus aureus at 0.5 times MIC by qRT-PCR analysis relative to control; format: functional, organism-based
Method in brief: (§2)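 MRSA grown in broth containing either 0.5 × MIC of test compound or vehicle alone. Cells harvested at exponential phase (OD₆₂₀ = 0.4). Total RNA reverse-transcribed, then SYBR-based real-time PCR run. Relative expression computed by the 2^−ΔΔCT method against the vehicle control or the parent-acid-treated group. Mean ± SEM, n = 3; significance set at p < 0.05.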

Staphylococcus aureus [7] = assay: Upregulation of hla expression in Staphylococcus aureus ATCC 25923 at 0.5 times MIC by qRT-PCR analysis relative to control; format: functional, organism-based; method in brief: as §1
Pseudomonas aeruginosa [8] = assay: Antibacterial activity against multi-drug resistant Pseudomonas aeruginosa at 100 uM measured after 5 to 6 hrs by microdilution assay; format: functional, organism-based
Method in brief: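 Log-phase cells seeded at 1 × 10⁵ CFU/mL. Single-dose screen at 100 μM, with DMSO cosolvent at most 1% v/v. Growth measured turbidimetrically at 620 nm, before and after incubation with vigorous shaking.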

Bacillus subtilis [9] = assay: Upregulation of yqhB expression in Bacillus subtilis ATCC 6051 at 0.5 times MIC by qRT-PCR analysis relative to control; format: functional, organism-based; method in brief: as §1
Staphylococcus aureus [10] = assay: Inhibition of hla expression in methicillin-resistant Staphylococcus aureus at 0.5 times MIC by qRT-PCR analysis relative to control; format: functional, organism-based; method in brief: as §2
Staphylococcus aureus [11] = assay: Upregulation of seaR expression in Staphylococcus aureus ATCC 25923 at 0.5 times MIC by qRT-PCR analysis relative to control; format: functional, organism-based; method in brief: as §1
Streptomyces scabiei [12] = assay: Antibacterial activity against Streptomyces scabiei CGMCC4.7610246 by microdilution assay; format: functional
Method in brief: (§3)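 Turbidimetric broth microdilution. Log-phase cells were washed and resuspended in broth (LB at 37 °C for B. subtilis and S. aureus; oat bran broth at 28 °C for S. scabies) and seeded at 1 × 10⁵ CFU/mL. Twofold serial dilutions were made with DMSO ≤1% (v/v). A620 was read, then plates were incubated with vigorous shaking. MIC was the lowest concentration with no apparent growth versus vehicle-only medium without cells. Run in triplicate.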

Bacillus subtilis [13] = assay: Antibacterial activity against Bacillus subtilis ATCC 6051 by microdilution assay; format: functional; method in brief: as §3
Escherichia coli [14] = assay: Antibacterial activity against Escherichia coli at 100 uM measured after 5 to 6 hrs by microdilution assay; format: functional, organism-based
Staphylococcus aureus [15] = assay: Inhibition of seaR expression in methicillin-resistant Staphylococcus aureus at 0.5 times MIC by qRT-PCR analysis relative to control; format: functional, organism-based; method in brief: as §2
Staphylococcus aureus [16] = assay: Effect on lytM expression in Staphylococcus aureus ATCC 25923 at 0.5 times MIC by qRT-PCR analysis; format: functional, organism-based; method in brief: as §1
Staphylococcus aureus [17] = assay: Antibacterial activity against methicillin-resistant Staphylococcus aureus by microdilution assay; format: functional
Method in brief: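 Log-phase cells seeded at 1 × 10⁵ CFU/mL. Twofold serial dilutions made in broth with DMSO cosolvent, at most 1% v/v. Turbidity read at 620 nm before and after incubation with vigorous shaking. MIC is the lowest concentration with no apparent growth versus the medium-plus-vehicle control. Run in triplicate.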

Bacillus subtilis [18] = assay: Reduction in mmD expression in Bacillus subtilis ATCC 6051 at 0.5 times MIC by qRT-PCR analysis relative to control; format: functional, organism-based; method in brief: as §1
Pseudomonas aeruginosa [19] = assay: Antibacterial activity against Pseudomonas aeruginosa at 100 uM measured after 5 to 6 hrs by microdilution assay; format: functional, organism-based
Staphylococcus aureus [20] = assay: Antibacterial activity against Staphylococcus aureus ATCC 25923 by microdilution assay; format: functional; method in brief: as §3
Streptomyces scabiei [21] = assay: Antibacterial activity against Streptomyces scabiei CGMCC4.7610246 at 0.5 times MIC by time-kill analysis; format: functional, organism-based
Method in brief: (§4)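 Killing kinetics for S. scabies in oat bran broth at 28 °C, starting at 5 × 10⁵ CFU/mL. Exposure was 0.5×, 1×, 2× or 4× MIC, with negative and positive controls. Samples of 1 mL were withdrawn at 0, 4, 8, 16, 24 and 36 h, serially diluted and plated, and survival was calculated from colony counts. Performed in triplicate.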

Staphylococcus aureus [22] = assay: Antibacterial activity against Staphylococcus aureus ATCC 25923 by time-kill analysis; format: functional, organism-based
Method in brief: (§5)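 Time-kill in LB at 37 °C. B. subtilis or S. aureus suspensions were set at 5 × 10⁵ CFU/mL and exposed to 0.5×, 1×, 2× and 4× MIC alongside negative and positive controls. Samples of 1 mL were taken at 0, 2, 4, 6, 8, 12 and 24 h, serially diluted and plated for viable counts, and survival was calculated. Three repeats.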

Streptomyces scabiei [23] = assay: Reduction in murX expression in Streptomyces scabiei CGMCC4.7610246 at 0.5 times MIC by qRT-PCR analysis relative to control; format: functional, organism-based; method in brief: as §1
Bacillus subtilis [24] = assay: Antibacterial activity against Bacillus subtilis ATCC 6051 at 0.5 times MIC by time-kill analysis; format: functional, organism-based; method in brief: as §5
Bacillus subtilis [25] = assay: Antibacterial activity against Bacillus subtilis ATCC 6051 by time-kill analysis; format: functional, organism-based; method in brief: as §5
Staphylococcus aureus [26] = assay: Antibacterial activity against Staphylococcus aureus ATCC 25923 at 0.5 times MIC by time-kill analysis; format: functional, organism-based; method in brief: as §5
Streptomyces scabiei [27] = assay: Antibacterial activity against Streptomyces scabiei CGMCC4.7610246 by time-kill analysis; format: functional, organism-based; method in brief: as §4

Compound	Activity (Pseudomonas aeruginosa [8])	MIC (Streptomyces scabiei [12]) [µg/mL]	MIC (Bacillus subtilis [13]) [µg/mL]	Activity (Escherichia coli [14])	MIC (Staphylococcus aureus [17]) [µg/mL]	Activity (Pseudomonas aeruginosa [19])	MIC (Staphylococcus aureus [20]) [µg/mL]	other results
CC1(C)[C@@H](O)C[C@H](O)[C@]2(C)[C@H]3CC=C4[C@@H]5C[C@@](C)(C(=O)O)CC[C@]5(C)CC[C@@]4(C)[C@]3(C)CC[C@@H]12	–	–	–	–	–	–	–	MIC (Escherichia coli [1]): 16 µg/mL (≈ 33.8 µM)
CC1(C)CC[C@]2(C(=O)O)CC[C@]3(C)C(=CC[C@@H]4[C@@]5(C)CC[C@H](O)C(C)(C)[C@@H]5CC[C@]43C)[C@@H]2C1 [OLEANOLIC_ACID]	–	–	–	–	–	–	–	MIC (Escherichia coli [2]): 7.8 µg/mL (≈ 17.1 µM); MIC (Bacillus thuringiensis): 1.9 µg/mL (≈ 4.16 µM)
CC1(C)CC[C@]2(C(=O)O)CC[C@]3(C)C(=CC[C@@H]4[C@@]5(C)C[C@@H](O)[C@H](O)C(C)(C)[C@@H]5CC[C@]43C)[C@@H]2C1 [MASLINIC ACID]	–	–	–	–	–	–	–	MIC (Escherichia coli [2]): 3.9 µg/mL (≈ 8.25 µM); MIC (Bacillus thuringiensis): 0.9 µg/mL (≈ 1.9 µM)
CC1(C)CC[C@H](O)[C@]2(C)[C@H]3CC=C4[C@@H]5C[C@@](C)(C(=O)O)CC[C@]5(C)CC[C@@]4(C)[C@]3(C)CC[C@@H]12	–	–	–	–	–	–	–	MIC (Escherichia coli [1]): > 250 µg/mL
CC1(C)[C@@H](O)CC[C@]2(C)[C@H]3C(=O)C=C4[C@@H]5C[C@@](C)(C(=O)O)CC[C@]5(C)CC[C@@]4(C)[C@]3(C)CC[C@@H]12 [ENOXOLONE]	inactive	> 50	> 50	inactive	> 50	inactive	> 50	Activity (Staphylococcus aureus [3]): inactive; Activity (Streptomyces scabiei [4]): Active; Activity (Bacillus subtilis [5]): Active; Activity (Staphylococcus aureus [6]): inactive; Activity (Staphylococcus aureus [7]): Active; Activity (Bacillus subtilis [9]): Active; inhibition (Staphylococcus aureus [10]): Active; Activity (Staphylococcus aureus [11]): Active; inhibition (Staphylococcus aureus [15]): Active; Activity (Staphylococcus aureus [16]): inactive; Activity (Bacillus subtilis [18]): inactive
CC1(C)C(=O)CC[C@]2(C)[C@H]3CC=C4[C@@H]5C[C@@](C)(C(=O)OCc6ccccc6)CC[C@]5(C)CC[C@@]4(C)[C@]3(C)CC[C@@H]12	inactive	> 50	> 50	inactive	> 50	inactive	> 50	–
CCCCCOC(=O)[C@@]1(C)CC[C@]2(C)CC[C@]3(C)C(=CC(=O)[C@@H]4[C@@]5(C)[C@@H](O)[C@H](O)[C@H](O)C(C)(C)[C@@H]5CC[C@]43C)[C@@H]2C1	inactive	> 50	> 50	inactive	> 50	inactive	> 50	–
CC1(C)[C@H](O)[C@@H]2O[C@@H]2[C@]2(C)[C@H]3C(=O)C=C4[C@@H]5C[C@@](C)(C(=O)OCc6ccccc6)CC[C@]5(C)CC[C@@]4(C)[C@]3(C)CC[C@@H]12	inactive	36.7 (≈ 63.8 µM)	> 36.7	inactive	> 32	inactive	> 36.7	–
CC1(C)[C@@H](O)[C@@H](O)[C@H](O)[C@]2(C)[C@H]3C(=O)C=C4[C@@H]5C[C@@](C)(C(=O)OCc6ccc([N+](=O)[O-])cc6)CC[C@]5(C)CC[C@@]4(C)[C@]3(C)CC[C@@H]12	inactive	> 50	> 50	inactive	> 50	inactive	> 50	–
CCCOC(=O)[C@@]1(C)CC[C@]2(C)CC[C@]3(C)C(=CC[C@@H]4[C@@]5(C)[C@@H](O)[C@H](O)[C@H](O)C(C)(C)[C@@H]5CC[C@]43C)[C@@H]2C1	inactive	> 33.9	> 33.9	inactive	8 (≈ 15.1 µM)	inactive	8.4 (≈ 15.8 µM)	–
COC(=O)[C@@]1(C)CC[C@]2(C)CC[C@]3(C)C(=CC[C@@H]4[C@@]5(C)[C@@H](O)[C@H](O)[C@H](O)C(C)(C)[C@@H]5CC[C@]43C)[C@@H]2C1	inactive	1 (≈ 1.99 µM)	4 (≈ 7.96 µM)	inactive	> 32	inactive	2 (≈ 3.98 µM)	Activity (Streptomyces scabiei [21]): inactive; Activity (Streptomyces scabiei [4]): Active; Activity (Staphylococcus aureus [22]): Dose-dependent effect; Activity (Streptomyces scabiei [23]): Active; Activity (Bacillus subtilis [24]): inactive; Activity (Bacillus subtilis [25]): Dose-dependent effect; Activity (Staphylococcus aureus [26]): inactive; Activity (Streptomyces scabiei [27]): Dose-dependent effect
CCCCCCCCCCCCCCCOC(=O)[C@@]1(C)CC[C@]2(C)CC[C@]3(C)C(=CC[C@@H]4[C@@]5(C)[C@@H](O)[C@H](O)[C@H](O)C(C)(C)[C@@H]5CC[C@]43C)[C@@H]2C1	inactive	> 50	> 50	inactive	> 50	inactive	> 50	–
